Data from PMC4506215 (Nature, 2015).
Substitutions are numbered along the chain they refer to. pIC50: −log10 of the molar value.

Columns and labels:
metastatic CRPC = conditions: cited from earlier work
SRD5A = biological target: T1, SRD5A (Homo sapiens, UniProt P18405); assay: Conversion of [3H]-AD to 5α-reduced androgens in LAPC4 cells; assay type: cell-based; conditions: up to 100 μM
T1 sequence (P18405 1-259): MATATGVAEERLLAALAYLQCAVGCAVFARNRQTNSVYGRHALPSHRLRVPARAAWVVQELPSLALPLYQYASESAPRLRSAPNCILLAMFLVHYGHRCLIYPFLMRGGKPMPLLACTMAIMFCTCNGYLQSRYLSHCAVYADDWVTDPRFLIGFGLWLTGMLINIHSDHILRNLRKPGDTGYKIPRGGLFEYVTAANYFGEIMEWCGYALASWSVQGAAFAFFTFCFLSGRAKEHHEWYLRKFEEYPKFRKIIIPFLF
Method in brief: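 LAPC4 cells (IMDM, 10% FBS) seeded at 0.2 million/well for ~24 h, then given [3H]-AD mixed with unlabeled AD (final 100 nM, ~1,000,000 cpm/well) plus test compound at 37°C. Medium treated with β-glucuronidase (65°C, 2 h), extracted with ethyl acetate:isooctane (1:1), dried. Steroids separated by C18 reverse-phase HPLC, methanol/water gradient. Biological n=3; repeated three times.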

LNCaP cells = assay: Cell proliferation assay, DHT-induced growth; assay type: cell-based; conditions: DHT 0.5 nM, 2, 4 and 6 days
Method in brief: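 LNCaP cells (0.1 million/mL) in phenol red-free RPMI-1640 with 10% charcoal-stripped FBS plus androgen and/or test compound. Medium changed every other day. Cells lysed after 2, 4 or 6 days; growth measured as DNA content by Hoechst fluorescence. Two-tailed Student's t-test.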

[1] = biological target: T2, mutant AR (expressed in LNCaP) (Homo sapiens, UniProt P10275, T878A); assay: cell-based; assay type: binding
T2 sequence (P10275 1-920 T878A): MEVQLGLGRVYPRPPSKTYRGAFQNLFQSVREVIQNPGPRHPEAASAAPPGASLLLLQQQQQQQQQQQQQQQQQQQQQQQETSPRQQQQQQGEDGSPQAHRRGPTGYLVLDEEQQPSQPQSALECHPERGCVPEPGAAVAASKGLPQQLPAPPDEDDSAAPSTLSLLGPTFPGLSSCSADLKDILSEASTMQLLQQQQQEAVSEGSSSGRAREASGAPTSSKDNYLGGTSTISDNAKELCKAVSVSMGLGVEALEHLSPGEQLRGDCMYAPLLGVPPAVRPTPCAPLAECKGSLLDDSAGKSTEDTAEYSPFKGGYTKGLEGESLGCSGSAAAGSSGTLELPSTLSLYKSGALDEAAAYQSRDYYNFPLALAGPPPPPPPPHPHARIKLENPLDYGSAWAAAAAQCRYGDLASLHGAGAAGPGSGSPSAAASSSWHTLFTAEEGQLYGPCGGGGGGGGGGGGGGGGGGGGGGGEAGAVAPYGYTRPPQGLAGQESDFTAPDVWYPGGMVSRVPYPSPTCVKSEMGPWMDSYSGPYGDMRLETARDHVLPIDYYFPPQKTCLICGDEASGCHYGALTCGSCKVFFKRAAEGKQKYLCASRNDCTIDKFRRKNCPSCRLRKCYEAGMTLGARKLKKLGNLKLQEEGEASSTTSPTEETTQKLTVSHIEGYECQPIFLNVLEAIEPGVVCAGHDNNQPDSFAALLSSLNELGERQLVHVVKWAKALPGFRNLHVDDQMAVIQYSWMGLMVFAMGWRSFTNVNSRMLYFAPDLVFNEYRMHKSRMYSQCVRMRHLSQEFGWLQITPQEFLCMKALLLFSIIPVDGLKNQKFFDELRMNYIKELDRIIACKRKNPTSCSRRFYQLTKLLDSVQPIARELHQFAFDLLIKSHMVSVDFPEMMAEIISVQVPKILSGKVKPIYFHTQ

[2] = biological target: T3, wild-type AR (expressed in LAPC4) (Homo sapiens, UniProt P10275); assay: cell-based; assay type: binding
T3 sequence (P10275 1-920): T2 sequence (P10275 1-920 T878A) with A878T

[3] = patients, wide interpatient variability; cited from earlier work

Which “survival in metastatic CRPC” value (metastatic CRPC) does the source give for `CNC(=O)c1ccc2cc([C@@]3(O)CCn4cncc43)ccc2c1` [TAK-700] here?
The value was “failed to prolong survival”.

Which “effect on conversion from AD to 5α-reduced androgens” value (SRD5A) does the source give for `CNC(=O)c1ccc(N2C(=S)N(c3ccc(C#N)c(C(F)(F)F)c3)C(=O)C2(C)C)cc1F` [enzalutamide] here?
The value was “no detectable effect”.

And the “effect on DHT-stimulated cell growth” value (LNCaP cells)?
The value was “more potent than Abi”.

For `C[C@]12CC[C@H](O)CC1=CC[C@@H]1[C@@H]2CC[C@]2(C)C(c3cccnc3)=CC[C@@H]12` [Abi, abiraterone], which “effect on conversion from AD to 5α-reduced androgens” value (SRD5A) is on record?
Its value is “no detectable effect”.

What about the pIC50 [1] of the same compound?
The pIC50 was 6.38.

And the pIC50 [2]?
Its pIC50 is under 6.30.

What about the Cmax [3] of the same compound?
The Cmax was about 1000 nM.
